Measured values published in ChEMBL document CHEMBL4425095, “Novel Cephalosporins Selectively Active on Nonreplicating Mycobacterium tuberculosis” (J Med Chem, 2016).
Converted amounts (≈) assume the structure as drawn. The source made the active and inactive calls. The rule behind the calls is not given here.

Legend:
[1] = tested on: Mycobacterium tuberculosis; assay: Antimycobacterial activity against non-replicating Mycobacterium tuberculosis mc2 6220 harboring panCD/lysA deletion mutant incubated for 3 days measured at OD580 = 0.01 by two-fold serial dilution method; assay type: functional
In short: (§1)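 M. tuberculosis mc26220 washed twice in PBS-tyloxapol and resuspended in Sauton's-based nonreplicating medium (pH 5.0, butyrate 0.05%, BSA, tyloxapol, lysine, pantothenate, 0.5 mM NaNO2). Incubated at 1% O2, 5% CO2 with 2-fold serially diluted compound from DMSO. After 3 days, diluted 5-fold in fresh replicating medium for outgrowth at 20% O2. Reported as MIC90.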

[2] = tested on: Mycobacterium tuberculosis; assay: Antimycobacterial activity against replicating Mycobacterium tuberculosis mc2 6220 harboring panCD/lysA deletion mutant incubated for 3 days measured at OD580 = 0.01 by two-fold serial dilution method; assay type: functional
[3] = tested on: Mycobacterium tuberculosis; assay: Antimycobacterial activity against replicating Mycobacterium tuberculosis mc2 6220 harboring panCD/lysA deletion mutant by two-fold serial dilution method; assay type: functional
In short: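 M. tuberculosis mc26220 in replicating medium supplemented with glycerol (final 0.5%), OADC, casamino acids 0.05%, lysine 240 μg/mL and pantothenate 24 μg/mL. Exposed to 2-fold serially diluted compound from DMSO. OD580 read after 7 days at 20% O2, 5% CO2. Reported as MIC90.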

[4] = tested on: Mycobacterium tuberculosis; assay: Antimycobacterial activity against non-replicating Mycobacterium tuberculosis mc2 6220 harboring panCD/lysA deletion mutant incubated for 6 days measured at OD580 = 0.01 by two-fold serial dilution method; assay type: functional; in short: as §1
[5] = tested on: Mycobacterium tuberculosis; assay: Antimycobacterial activity against non-replicating Mycobacterium tuberculosis mc2 6220 harboring panCD/lysA deletion mutant incubated for 7 days measured at OD580 = 0.1 by two-fold serial dilution method; assay type: functional; in short: as §1
[6] = tested on: Mycobacterium tuberculosis; assay: Antimycobacterial activity against non-replicating Mycobacterium tuberculosis mc2 6220 harboring panCD/lysA deletion mutant incubated for 7 days measured at OD580 = 0.01 by high throughput screen assay; assay type: functional, organism-based
[7] = tested on: Mycobacterium tuberculosis; assay: Antimycobacterial activity against non-replicating Mycobacterium tuberculosis mc2 6220 harboring panCD/lysA deletion mutant incubated for 6 days measured at OD580 = 0.1 by two-fold serial dilution method; assay type: functional; in short: as §1
[8] = tested on: Mycobacterium tuberculosis; assay: Antimycobacterial activity against non-replicating Mycobacterium tuberculosis mc2 6220 harboring panCD/lysA deletion mutant incubated for 3 days measured at OD580 = 0.1 by two-fold serial dilution method; assay type: functional; in short: as §1
[9] = tested on: Mycobacterium tuberculosis; assay: Antimycobacterial activity against non-replicating Mycobacterium tuberculosis mc2 6220 harboring panCD/lysA deletion mutant incubated for 7 days measured at OD580 = 0.01 by two-fold serial dilution method; assay type: functional; in short: as §1

SMILES: CCCOC(=O)C1=C(C)CS[C@@H]2[C@H](NC(=O)COc3ccccc3)C(=O)N12
- MIC90 [1]: 0.9 µg/mL (≈ 2.3 µM)
- MIC90 [2]: >100 µg/mL
- MIC90 [3]: >100 µg/mL
- MIC90 [4]: 0.64 µg/mL (≈ 1.64 µM)
- MIC90 [5]: 1.05 µg/mL (≈ 2.69 µM)
- Activity [6]: Active
- MIC90 [7]: 1.05 µg/mL (≈ 2.69 µM)
- MIC90 [8]: 1.76 µg/mL (≈ 4.51 µM)
- MIC90 [9]: 0.64 µg/mL (≈ 1.64 µM)
